What was measured:
[1] = tested on: Liver; experiment: Half life in human pooled liver microsomes at 1 uM in presence of NADPH by LC/MS/MS method; format: ADME, microsome; conditions: microsomes, 1 µM
[2] = Inhibition of Trypanosoma brucei AdoMetDC without pre-incubation for 30 mins before AdoMet substrate addition by RapidFire-mass spectrometry
[3] = Inhibition of Trypanosoma brucei AdoMetDC pre-incubated for 30 mins before AdoMet substrate addition by RapidFire-mass spectrometry
[4] = tested on: Trypanosoma brucei; experiment: Antitrypanosomal activity against Trypanosoma brucei Lister 427 bloodstream forms assessed as inhibition of parasite growth incubated for 48 hrs by ATP-bioluminescence cell viability assay; format: functional; conditions: Lister 427, 48 h
[5] = tested on: Liver; experiment: Half life in mouse pooled liver microsomes at 1 uM in presence of NADPH by LC/MS/MS method; format: ADME, microsome; conditions: microsomes, 1 µM
[6] = tested on: Trypanosoma brucei brucei; experiment: Antitrypanosomal activity against Trypanosoma brucei brucei; format: functional
[7] = Inhibition of His-tagged Trypanosoma brucei AdoMetDC expressed in Escherichia coli pre-incubated for 30 mins before AdoMet substrate addition
[8] = tested on: Trypanosoma brucei; experiment: Antitrypanosomal activity against Trypanosoma brucei Lister 427 bloodstream forms assessed as inhibition of parasite growth at 25 uM incubated for 48 hrs by ATP-bioluminescence cell viability assay; format: functional; conditions: Lister 427, 48 h, read-out: GI
Summary of the method: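 Bloodstream-form Lister 427 cells grown in HMI-19, seeded at 3000 cells/mL; compound added as 100-fold intermediate dilution, final DMSO 0.1%. After 48 h culture, viability read by CellTiter-Glo ATP-bioluminescence. Tested 0.0038–25 µM in 3-fold steps, triplicate; no-cell and DMSO-only controls (0% and 100% viability) per plate; value is percent inhibition at 25 µM.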

[9] = tested on: MDCK-MDR1; experiment: Apparent permeability in MDCK2-MDR1 cells at 3 uM incubated for 1 hr in absence of P-glycoprotein inhibitor GF120918 by LC/MS/MS method; format: ADME, cell-based, Canis lupus familiaris; conditions: dog, mdck-mdr1, 1 h
[10] = tested on: Trypanosoma brucei; experiment: Inhibition of Trypanosoma brucei AdoMetDC at 50 uM without pre-incubation for 30 mins before AdoMet substrate addition by RapidFire-mass spectrometry
Summary of the method: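 Inhibition without pre-incubation: substrate solution (80 µM AdoMet) added to compound before the enzyme solution (50 nM purified T. brucei AdoMetDC/prozyme); buffer Hepes pH 7.7 with 5 mM putrescine. Reaction ran 20 min, stopped with 1 M HCl, then analysed by RapidFire-MS.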

[11] = tested on: Trypanosoma brucei; experiment: Inhibition of Trypanosoma brucei AdoMetDC at 50 uM pre-incubated for 30 mins before AdoMet substrate addition by RapidFire-mass spectrometry
Summary of the method: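 Purified T. brucei AdoMetDC/prozyme complex, 50 nM in the enzyme solution, pre-incubated 30 min with compound in DMSO before adding the substrate solution (80 µM AdoMet); Hepes pH 7.7, NaCl, 5 mM putrescine. Reaction 20 min, quenched with 1 M HCl; substrate and product quantified by RapidFire-MS.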

Compound: CC1(C)O[C@@H]2[C@H](O1)[C@@H](CN(C/C=C\CN)CCF)O[C@H]2n1cnc2c(N)ncnc21
- t1/2 [1]: > 1.5 h
- IC50 [2]: > 50 µM
- IC50 [3]: > 50 µM
- EC50 [4]: > 25 µM
- t1/2 [5]: > 1.5 h

Compound: Cc1nc2c(N)ncnc2n1[C@@H]1O[C@H](CN(C)C/C=C\CN)[C@@H](O)[C@H]1O
- t1/2 [1]: > 1.5 h
- IC50 [2]: 0.23 µM
- EC50 [6]: 0.0018 µM
- IC50 [7]: 0.021 µM
- IC50 [3]: 0.021 µM
- EC50 [4]: 0.0018 µM
- t1/2 [5]: > 1.5 h

Compound: Cc1nc2c(N)ncnc2n1[C@@H]1O[C@H](CN(C)C/C=C\CNC(=O)OC(C)C)[C@@H](O)[C@H]1O
- t1/2 [1]: > 1.5 h
- IC50 [2]: > 50 µM
- IC50 [3]: > 50 µM
- inhibition of growth at 25 µM [8]: 35%
- t1/2 [5]: > 1.5 h

Compound: CCC(=O)NC/C=C\CN(C)C[C@H]1O[C@@H](n2cnc3c(N)ncnc32)[C@H](OC(C)=O)[C@@H]1OC(C)=O
- t1/2 [1]: 1.25 h
- IC50 [2]: > 50 µM
- IC50 [3]: > 50 µM
- EC50 [4]: > 25 µM
- t1/2 [5]: 0.0767 h

Compound: Cc1nc2c(N)ncnc2n1[C@@H]1O[C@H](CN(C/C=C\CN)C2CC2)[C@H]2OC(C)(C)O[C@H]21
- t1/2 [1]: > 1.5 h
- IC50 [2]: > 50 µM
- IC50 [3]: > 50 µM
- EC50 [4]: > 3 µM
- t1/2 [5]: > 1.5 h

Compound: Cc1nc2c(N)ncnc2n1[C@@H]1O[C@H](CN(C/C=C\CNC(=O)OC(C)(C)C)C2CC2)[C@H]2OC(C)(C)O[C@H]21
- t1/2 [1]: < 0.0417 h
- IC50 [2]: > 50 µM
- Papp [9]: 31.2 ×10⁻⁶ cm/s
- IC50 [3]: 42 µM
- EC50 [4]: 3 µM
- t1/2 [5]: < 0.0417 h

Compound: CN(C/C=C\CN)C[C@H]1O[C@@H](n2cnc3c(N)ncnc32)[C@@H]2OC(C)(C)O[C@@H]21
- t1/2 [1]: > 1.5 h
- IC50 [3]: 3 µM
- inhibition [10]: 22%
- EC50 [4]: 0.42 µM
- t1/2 [5]: > 1.5 h

Compound: CCOc1ncnc2c1ncn2[C@@H]1O[C@H](CN(C)C/C=C\CN)[C@@H](O)[C@H]1O
- t1/2 [1]: > 1.5 h
- IC50 [3]: 0.6 µM
- inhibition [10]: 33%
- EC50 [4]: 0.36 µM
- t1/2 [5]: > 1.5 h

Compound: CN(C/C=C\CN)C[C@H]1O[C@@H](n2cnc3cncnc32)[C@@H]2OC(C)(C)O[C@@H]21
- t1/2 [1]: > 1.5 h
- IC50 [2]: > 50 µM
- IC50 [3]: > 50 µM
- EC50 [4]: > 25 µM
- t1/2 [5]: 0.983 h

Compound: CN(C/C=C\CN)C[C@H]1O[C@@H](n2cnc3c(N(C)C)ncnc32)[C@H](O)[C@@H]1O
- t1/2 [1]: > 1.5 h
- IC50 [3]: 0.81 µM
- inhibition [10]: 37%
- EC50 [4]: 10 µM
- t1/2 [5]: > 1.5 h

Compound: NC/C=C\CN(CCF)C[C@H]1O[C@@H](n2cnc3c(N)ncnc32)[C@H](O)[C@@H]1O
- t1/2 [1]: > 1.5 h
- IC50 [2]: > 50 µM
- inhibition [11]: 36%
- EC50 [4]: > 25 µM
- t1/2 [5]: > 1.5 h

Compound: Cc1nc2c(N)ncnc2n1[C@@H]1O[C@H](CN(C/C=C\CN)C2CC2)[C@@H](O)[C@H]1O
- t1/2 [1]: > 1.5 h
- IC50 [2]: > 50 µM
- IC50 [3]: > 50 µM
- EC50 [4]: > 3 µM
- t1/2 [5]: > 1.5 h

Compound: Cc1nc2c(N)ncnc2n1[C@@H]1O[C@H](CN(C)C/C=C\CNC(=O)OCc2ccccc2)[C@@H](O)[C@H]1O
- t1/2 [1]: 0.4 h
- inhibition [11]: 39%
- inhibition [10]: 17%
- EC50 [4]: 2.6 µM
- t1/2 [5]: 0.217 h

Compound: CNc1ncnc2c1ncn2[C@@H]1O[C@H](CN(C)C/C=C\CN)[C@@H](O)[C@H]1O
- t1/2 [1]: > 1.5 h
- IC50 [2]: 14 µM
- IC50 [3]: 0.17 µM
- EC50 [4]: 0.37 µM
- t1/2 [5]: > 1.5 h

Compound: CC(C)Nc1ncnc2c1ncn2[C@@H]1O[C@H](CN(C)C/C=C\CN)[C@@H](O)[C@H]1O
- t1/2 [1]: > 1.5 h
- IC50 [2]: 7.1 µM
- IC50 [3]: 0.11 µM
- EC50 [4]: 2.5 µM
- t1/2 [5]: > 1.5 h

Compound: CNc1ncnc2c1ncn2[C@@H]1O[C@H](CN(C)C/C=C\CN)[C@H]2OC(C)(C)O[C@H]21
- t1/2 [1]: > 1.5 h
- IC50 [2]: > 50 µM
- IC50 [3]: 12 µM
- inhibition of growth at 25 µM [8]: 37%
- t1/2 [5]: > 1.5 h

Compound: CN(C/C=C\CN)C[C@H]1O[C@@H](n2cnc3c(N)ncnc32)[C@H](O)[C@@H]1O
- t1/2 [1]: > 1.5 h
- IC50 [2]: 2.4 µM
- EC50 [6]: 0.01 µM
- IC50 [7]: 0.041 µM
- IC50 [3]: 0.041 µM
- EC50 [4]: 0.01 µM
- t1/2 [5]: > 1.5 h

Compound: CCCCCCCCC(=O)Nc1ncnc2c1ncn2[C@@H]1O[C@H](CN(C)C/C=C\CN)[C@H]2OC(C)(C)O[C@H]21
- t1/2 [1]: 0.162 h
- IC50 [2]: 48 µM
- Papp [9]: 1 ×10⁻⁶ cm/s
- IC50 [3]: 0.85 µM
- EC50 [4]: 0.16 µM
- t1/2 [5]: 0.1 h

Compound: CCC(=O)NC/C=C\CN(C)C[C@H]1O[C@@H](n2cnc3c(N)ncnc32)[C@H](O)[C@@H]1O
- t1/2 [1]: > 1.5 h
- IC50 [2]: 19 µM
- IC50 [3]: 25 µM
- EC50 [4]: > 25 µM
- t1/2 [5]: > 1.5 h

Compound: Cc1nc2c(N)ncnc2n1[C@@H]1O[C@H](CN(C/C=C\CN)CCO)[C@H]2OC(C)(C)O[C@H]21
- t1/2 [1]: > 1.5 h
- IC50 [2]: > 50 µM
- IC50 [3]: > 50 µM
- EC50 [4]: > 25 µM
- t1/2 [5]: > 1.5 h

Compound: CC(=O)NC/C=C\CN(C)C[C@H]1O[C@@H](n2cnc3c(N)ncnc32)[C@H](OC(C)=O)[C@@H]1OC(C)=O
- t1/2 [1]: > 1.5 h
- IC50 [2]: > 50 µM
- IC50 [3]: > 50 µM
- EC50 [4]: > 25 µM
- t1/2 [5]: 0.11 h

Compound: CCOC(=O)NC/C=C\CN(C)C[C@H]1O[C@@H](n2c(C)nc3c(N)ncnc32)[C@H](O)[C@@H]1O
- t1/2 [1]: > 1.5 h
- inhibition [11]: 40%
- inhibition [10]: 40%
- t1/2 [5]: > 1.5 h

Compound: CCCC(=O)NC/C=C\CN(C)C[C@H]1O[C@@H](n2cnc3c(N)ncnc32)[C@H](O)[C@@H]1O
- t1/2 [1]: > 1.5 h
- IC50 [2]: > 50 µM
- IC50 [3]: > 50 µM
- EC50 [4]: > 25 µM
- t1/2 [5]: > 1.5 h

Compound: CC(=O)NC/C=C\CN(C)C[C@H]1O[C@@H](n2cnc3c(N)ncnc32)[C@H](O)[C@@H]1O
- t1/2 [1]: > 1.5 h
- IC50 [2]: 13 µM
- IC50 [3]: 18 µM
- EC50 [4]: > 25 µM
- t1/2 [5]: > 1.5 h

Compound: Cc1nc2c(N)ncnc2n1[C@@H]1O[C@H](CN(C)C/C=C\CNC(=O)OC(C)(C)C)[C@H]2OC(C)(C)O[C@H]21
- t1/2 [1]: < 0.0417 h
- IC50 [2]: > 50 µM
- Papp [9]: 5.1 ×10⁻⁶ cm/s
- IC50 [3]: > 50 µM
- EC50 [4]: > 25 µM
- t1/2 [5]: < 0.0417 h

Compound: CCCC(=O)NC/C=C\CN(C)C[C@H]1O[C@@H](n2cnc3c(N)ncnc32)[C@H](OC(C)=O)[C@@H]1OC(C)=O
- t1/2 [1]: 0.85 h
- IC50 [2]: > 50 µM
- IC50 [3]: > 50 µM
- EC50 [4]: > 25 µM
- t1/2 [5]: 0.05 h

From ChEMBL document CHEMBL4043178, “Synthesis and evaluation of analogs of 5'-(((Z)-4-amino-2-butenyl)methylamino)-5'-deoxyadenosine (MDL 73811, or AbeAdo) - An inhibitor of S-adenosylmethionine decarboxylase with antitrypanosomal activity” (Bioorg Med Chem, 2017)
